Measurements published in PubChem BioAssay.
Active and inactive are the calls of the source.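 Rule for the calls, unless noted: active = duplicate-averaged activation above buffer control mean plus 5 SD of those controls; inactive = the rest.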

Experiments:
[1] = nonspecific flux increase, KCNQ1-free cells – parental CHO cells, counter-screen for KCNQ1 potentiator project (AID 493006); settings: parental CHO-K1 cells, FluxOR thallium flux, at 10 µM; hits give high values
Outline: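 Assay system: Untransfected host CHO-K1 cells with FluxOR thallium dye | Probe or stimulus: Potassium/thallium depolarization pulse | Schedule: Overnight 37 °C plating, 90 min RT dye, 20 min compound | Detection: Kinetic thallium-flux fluorescence | Read-out: Max-minus-min fluorescence over baseline, percent of buffer-to-R-L3 span | Benchmarks: Low control buffer, high control R-L3 activator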

[2] = biological target: Potassium voltage-gated channel subfamily KQT member 1 (Homo sapiens) (UniProt P51787); assay: enhancement of KCNQ1 channel thallium flux – FluxOR thallium flux, CHO cells, duplicates, confirmation (AID 493007;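 active = potentiation averaged over duplicate wells exceeding buffer-only control mean by more than 3 SD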;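 for outcome: cells depolarized by a potassium plus thallium sulfate stimulus after compound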); settings: KCNQ1 cell line, FluxOR thallium flux fluorescence, at 10 µM; hits give high values, % of reference activator effect, buffer zero
Outline: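 Material: KCNQ1-expressing CHO cell line; Incubation: FluxOR dye loading 90 min, compound exposure 20 min, room temperature; Detection: FluxOR Tl+ flux fluorescence, 10 s baseline plus 110 s recording; Read-out: percent activation between buffer and R-L3 responses; Control set: buffer-only wells as 0% and R-L3 activator as 100%; Replication: duplicate wells per compound.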

[3] = biological target: Potassium voltage-gated channel subfamily KQT member 2 (Rattus norvegicus) (UniProt O88943); assay: KCNQ2 thallium flux enhancement – KCNQ2-CHO-K1 cells, selectivity assay for KCNQ1 potentiator project (AID 493009;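 active = mean duplicate potentiation above the buffer control mean plus 5 SD of buffer wells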;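 note: assay conditions were tuned for KCNQ1 rather than KCNQ2 modulators; signal is max minus min fluorescence divided by baseline after thallium stimulus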); settings: FluxOR thallium flux fluorescence, at 10 µM; hits give high values, scaled: buffer 0, activator control 100
[4] = biological target: Potassium voltage-gated channel subfamily KQT member 1 (Homo sapiens) (UniProt P51787); assay: KCNQ1 activators by electrophysiology – IonWorks patch clamp, KCNQ1-CHO cells, orthogonal assay for KCNQ1 potentiator project, confirmation (AID 493184;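 active = current rise at least 3 SD above the untreated control mean in each of two repeat wells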); settings: automated patch clamp current, at 10 µM; hits give high values
Outline: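 assay system = KCNQ1-expressing CHO cells | medium = external bath solution at pH 7.4 | probe or stimulus = 2,000 ms depolarization, -90 to +40 mV | compound dosing = 10 µM final, single point | measured by = automated voltage clamp, amphotericin B perforated patch | measure = percent current increase versus pre-compound level | replication = duplicates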

Sequence of Potassium voltage-gated channel subfamily KQT member 1 (Homo sapiens) (P51787 whole entry, looked up): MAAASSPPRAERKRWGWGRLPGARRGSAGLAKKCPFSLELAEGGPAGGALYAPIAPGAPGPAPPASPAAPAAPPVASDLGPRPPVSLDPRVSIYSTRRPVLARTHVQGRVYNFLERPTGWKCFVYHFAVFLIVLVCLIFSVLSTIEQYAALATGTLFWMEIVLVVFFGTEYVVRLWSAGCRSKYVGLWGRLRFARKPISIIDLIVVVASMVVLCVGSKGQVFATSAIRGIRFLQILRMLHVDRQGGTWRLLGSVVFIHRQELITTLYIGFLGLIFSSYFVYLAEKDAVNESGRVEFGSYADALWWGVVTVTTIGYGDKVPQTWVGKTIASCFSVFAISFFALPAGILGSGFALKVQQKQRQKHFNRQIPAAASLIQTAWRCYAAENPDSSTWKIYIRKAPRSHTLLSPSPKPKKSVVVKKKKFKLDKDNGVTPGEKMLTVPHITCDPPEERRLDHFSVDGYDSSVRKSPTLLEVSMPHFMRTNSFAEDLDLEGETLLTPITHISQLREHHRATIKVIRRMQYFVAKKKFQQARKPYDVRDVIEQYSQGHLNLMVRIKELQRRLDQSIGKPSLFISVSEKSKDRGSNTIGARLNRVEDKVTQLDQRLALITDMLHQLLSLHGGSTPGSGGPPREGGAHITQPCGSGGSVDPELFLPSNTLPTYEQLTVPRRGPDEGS
Sequence of Potassium voltage-gated channel subfamily KQT member 2 (Rattus norvegicus) (O88943 whole entry, looked up): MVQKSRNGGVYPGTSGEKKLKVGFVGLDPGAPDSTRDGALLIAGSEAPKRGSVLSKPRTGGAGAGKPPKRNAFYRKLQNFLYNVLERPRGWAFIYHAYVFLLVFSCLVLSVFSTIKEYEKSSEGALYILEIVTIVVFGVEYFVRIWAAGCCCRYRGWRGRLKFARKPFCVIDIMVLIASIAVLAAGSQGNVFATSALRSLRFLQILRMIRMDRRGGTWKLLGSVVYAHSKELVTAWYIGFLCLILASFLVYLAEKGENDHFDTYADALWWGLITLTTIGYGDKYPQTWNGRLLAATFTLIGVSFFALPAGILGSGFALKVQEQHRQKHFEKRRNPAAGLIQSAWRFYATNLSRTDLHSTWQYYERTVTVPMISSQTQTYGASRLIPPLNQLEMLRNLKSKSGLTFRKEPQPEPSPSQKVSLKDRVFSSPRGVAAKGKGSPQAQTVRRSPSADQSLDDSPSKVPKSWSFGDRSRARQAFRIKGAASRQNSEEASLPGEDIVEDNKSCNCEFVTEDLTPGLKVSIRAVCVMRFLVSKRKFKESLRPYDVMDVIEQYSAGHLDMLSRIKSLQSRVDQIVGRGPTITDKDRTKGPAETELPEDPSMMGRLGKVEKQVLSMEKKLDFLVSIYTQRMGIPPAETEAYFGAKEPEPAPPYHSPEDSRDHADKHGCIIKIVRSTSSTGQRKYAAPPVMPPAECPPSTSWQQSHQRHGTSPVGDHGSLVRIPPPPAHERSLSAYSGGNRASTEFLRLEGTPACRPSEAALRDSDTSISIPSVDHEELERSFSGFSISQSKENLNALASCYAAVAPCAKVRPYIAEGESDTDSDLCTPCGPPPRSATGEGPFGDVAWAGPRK

Structure (SMILES)	activation [1]	potentiation [2]	potentiation [3]	outcome [4]	outcome [1]	outcome [2]	outcome [3]
COc1ccc(OCC(=O)NNC(=O)c2cccs2)cc1	146% (active)	47.5% (active)	168% (active)	inactive	–	–	–
S=c1[nH]c(-c2ccc(Cl)cc2)cs1	634% (active)	206% (active)	525% (active)	inactive	–	–	–
Cc1ccc(C)c(NC(=S)NNC(=O)c2csc3c2CCC(C)C3)c1 (stereo not given)	242% (active)	116% (active)	322% (active)	inactive	–	–	–
COc1cc(CNCc2ccccn2)ccc1OCc1ccc(Cl)cc1	–	–	–	inactive	inactive	inactive	inactive
CCCCCCCCCCC[N+](C)(C)CC/C=C1/c2ccccc2Sc2ccc(Cl)cc21	184% (active)	64% (active)	–	inactive	–	–	inactive
COc1cccc(NC(=O)c2cncs2)c1	–	–	–	inactive	inactive	inactive	inactive
Cc1noc(C)c1S(=O)(=O)Nc1ccc(C#N)cc1	–	–	–	inactive	inactive	inactive	inactive
CCOC(=O)CN1C(=O)N(CC)C(C)=C(C(=O)OC)[C@@H]1c1ccccc1	–	–	–	inactive	inactive	inactive	inactive
CCCCN(CCCC)C(=S)NC(=O)C(C)(C)C	–	–	–	inactive	inactive	inactive	inactive
Cc1cccc(/C=C/C(=O)c2cc(Br)ccc(=O)c2O)c1	170% (active)	90% (active)	254% (active)	inactive	–	–	–
COC(=O)c1c(NC(=O)CC2SC(N)=NC2=O)sc2c1CCC(C)C2 (stereo not given)	–	–	–	inactive	inactive	inactive	inactive
Cc1ccc(S(=O)(=O)N(C)c2nc3ccccc3[nH]c2=S)cc1	–	42.5% (active)	197% (active)	inactive	inactive	–	–
CCSc1nc2c(sc3ccccc32)c(=O)n1C(C)C	310% (active)	206% (active)	479% (active)	inactive	–	–	–
CC(=O)N/C(=C/c1ccc2c(c1)OCO2)C(=O)O	–	–	–	inactive	inactive	inactive	inactive
O=C(NN=C1CCCC1)c1n[nH]c2c1CCC2	196% (active)	35% (active)	178% (active)	inactive	–	–	–
CCOC(=O)c1cccc(C(=O)Nc2nc3ccc(OC)cc3s2)n1	–	–	–	inactive	inactive	inactive	inactive
CCc1cc2c(=O)n(CCC(C)C)c(=S)[nH]c2s1	516% (active)	228% (active)	499% (active)	inactive	–	–	–
CCOC(=O)c1ccc(Oc2nc(NC(C)(C)C)nc(N(C)C)n2)cc1	–	–	–	inactive	inactive	inactive	inactive
Cc1ccc(C(C)C)c(OCc2n[nH]c(=S)o2)c1	154% (active)	27% (active)	160% (active)	inactive	–	–	–
O=C(Cc1cccs1)N=Nc1c(O)[nH]c2ccc(Br)cc12	–	–	–	inactive	inactive	inactive	inactive

Structure (SMILES)	activation [1]	potentiation [2]	potentiation [3]	outcome [4]	outcome [1]	outcome [2]	outcome [3]
O=C(NCC1CCCO1)c1ccc2c(c1)S(=O)(=O)c1ccccc1C2=O (stereo not given)	–	–	–	inactive	inactive	inactive	inactive
CCCN(C(=O)c1cn(-c2ccccc2)nc1-c1ccc(OC)cc1)C1CCS(=O)(=O)C1 (stereo not given)	–	–	–	inactive	inactive	inactive	inactive
CC1=CC(=O)C(C(C)C)=CC1=NC(=O)c1ccc(C)cc1	–	–	–	inactive	inactive	inactive	inactive
CCc1nnc(NC(=O)c2ccc(S(=O)(=O)N(CC)Cc3ccccc3)cc2)o1	254% (active)	107% (active)	270% (active)	inactive	–	–	–
Cc1ccc(Cc2cnc(N3C(=N)SC(c4ccccc4)C3=O)s2)cc1 (stereo not given)	–	–	–	inactive	inactive	inactive	inactive
CCCCCNC(=O)Cn1c(=O)c2c(ncn2CC(C)C)n(Cc2ccccc2)c1=O	–	–	–	inactive	inactive	inactive	inactive
CCCSc1nnc(-c2cnn(-c3ccccc3)c2-n2cccc2)n1C	–	–	–	inactive	inactive	inactive	inactive
COc1ccc(NC(=S)NC(=O)c2csnn2)cc1	213% (active)	71% (active)	282% (active)	inactive	–	–	–
Cc1cc(C(=O)CSc2nnc(N)s2)c(C)n1C1CC1	–	–	–	inactive	inactive	inactive	inactive
CCc1nnc(NC(=O)CN2C(=O)c3ccccc3C2=O)s1	–	–	–	inactive	inactive	inactive	inactive
S=C(N/N=C/c1ccccc1Cl)Nc1cccc(Cl)c1Cl	–	71% (active)	173% (active)	inactive	inactive	–	–
CCOC(=O)Cn1c2ccccc2c2nc3ccccc3nc21	–	–	–	inactive	inactive	inactive	inactive
O=C(O)CCC(=O)Nc1ccc(S(=O)(=O)c2ccc(NC(=O)CCC(=O)O)cc2)cc1	–	–	–	inactive	inactive	inactive	inactive
C=CCN1C(=O)C(CC(=O)NCC)SC1=Nc1ccc(S(N)(=O)=O)cc1 (stereo not given)	–	–	–	inactive	inactive	inactive	inactive
COc1ccc(C)cc1-n1c(C)cc(C=O)c1C	–	44% (active)	153% (active)	inactive	inactive	–	–
O=c1c2cc(NC(=S)NCCCN3CCC(Cc4ccccc4)CC3)ccc2nc2n1CCCCC2	–	–	–	inactive	inactive	inactive	inactive
O=C(CNc1ccc2c(c1)OCO2)N/N=C\c1cn(Cc2ccccc2)c2ccccc12	–	–	–	inactive	inactive	inactive	inactive
O=C(CSc1nnc(SCc2cccc3ccccc23)s1)c1ccc2c(c1)OCO2	163% (active)	–	–	inactive	–	inactive	inactive
COc1cccc(N=Nc2ccc3cccnc3c2O)c1	154% (active)	29% (active)	162% (active)	inactive	–	–	–
Cc1ccccc1-c1nc(Cc2ccc(Cl)cc2)no1	–	–	–	inactive	inactive	inactive	inactive

Structure (SMILES)	activation [1]	potentiation [2]	potentiation [3]	outcome [4]	outcome [1]	outcome [2]	outcome [3]
CCN(CC)CCn1c(=S)[nH]c2cc(C(=O)NCc3ccc(C)cc3)ccc2c1=O	–	–	–	inactive	inactive	inactive	inactive
COc1ccc(Cc2nnc(NC(=O)C3CC(=O)N(c4ccccc4)C3)s2)cc1OC (stereo not given)	–	–	–	inactive	inactive	inactive	inactive
Cc1ccc2sc(N(CCCN(C)C)C(=O)CCS(=O)(=O)c3ccccc3)nc2c1C	–	–	–	inactive	inactive	inactive	inactive
Cc1cc(C)n(-c2nc3ccccc3nc2N2CCN(C(=O)c3ccc(Cl)cc3)CC2)n1	–	–	–	inactive	inactive	inactive	inactive
O=C(NC(=S)Nc1ccccc1Cl)c1ccco1	140% (active)	–	146% (active)	inactive	–	inactive	–
COC(=O)c1ccc(COC(=O)c2ccccn2)cc1	–	65% (active)	157% (active)	inactive	inactive	–	–
Cc1ccccc1C(=O)NNC(=O)C(=O)Nc1cccc(Cl)c1C	346% (active)	168% (active)	406% (active)	inactive	–	–	–
CCOC(=O)c1ccc(NC(=S)N2CCSC2c2ccc(Br)cc2)cc1 (stereo not given)	–	–	–	inactive	inactive	inactive	inactive
CSc1ccccc1NC(=O)c1ccc2c(c1)CCN2S(C)(=O)=O	–	–	–	inactive	inactive	inactive	inactive
Cc1ccccc1N(CC(=O)N/N=C/c1cc(C)n(-c2ccccc2C)c1C)S(C)(=O)=O	–	–	–	inactive	inactive	inactive	inactive
COc1ccc(C2c3ccc4ccccc4c3Oc3ncn(CCCO)c(=N)c32)cc1 (stereo not given)	–	–	–	inactive	inactive	inactive	inactive
COc1cccc(C=O)c1OCCCOc1cccc2cccnc12	–	–	–	inactive	inactive	inactive	inactive
O=C(NCc1ccc(F)cc1)C1CCC(CNS(=O)(=O)c2ccccc2)CC1 (stereo not given)	–	–	–	inactive	inactive	inactive	inactive
Cc1ccc(O)c(C(=O)CC(=O)c2cccc(F)c2)c1	–	24% (active)	159% (active)	inactive	inactive	–	–
C/C(=N/NC(=O)c1ccc(Br)o1)c1ccc(C)o1	–	–	–	inactive	inactive	inactive	inactive
CCCCOC(=O)Nc1ccccc1C(N)=O	–	–	–	inactive	inactive	inactive	inactive
Cc1ccc(Cn2ncc3c(NN)ncnc32)cc1	–	–	–	inactive	inactive	inactive	inactive
O=C(NC(=S)N(CC1CCC1)CC1CCCO1)c1cccc([N+](=O)[O-])c1 (stereo not given)	224% (active)	74.5% (active)	216% (active)	inactive	–	–	–
C/C(=N\NC(=O)C(=O)Nc1cccc(C(F)(F)F)c1)c1ccc(Cl)s1	–	–	–	inactive	inactive	inactive	inactive
CCOC(=O)c1c(NS(=O)(=O)c2cccc(OC)c2)sc2c1CCC2	–	59% (active)	–	inactive	inactive	–	inactive
